Results reported in ChEMBL document CHEMBL4382240, “Discovery of novel 2,5-dihydroxyterephthalamide derivatives as multifunctional agents for the treatment of Alzheimer's disease” (Bioorg Med Chem, 2018).

Assays:
[1] = Anti-inflammatory activity in […] cells assessed as inhibition of LPS-stimulated NO release at 10 uM preincubated for 30 mins followed by LPS stimulation and measured after 24 hrs by Griess reagent based assay relative to control; assay type: functional; details: BV-2
Summary of the method: (§1)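 BV-2 cells cultured 24 h in DMEM (10% FBS, glutamine, pyruvate, pen/strep) at 37 °C, 5% CO2. Compound (DMSO stock diluted in PBS) added 30 min before LPS (1.0 µg/mL), then 24 h. Nitrite in supernatant measured by Griess reagent for 10 min at room temperature, A540, against a NaNO2 standard curve. Triplicate wells; mean ± SD of three independent experiments.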

[2] = Anti-inflammatory activity in […] cells assessed as inhibition of LPS-stimulated NO release at 2.5 uM preincubated for 30 mins followed by LPS stimulation and measured after 24 hrs by Griess reagent based assay relative to control; assay type: functional; details: BV-2; summary of the method: as §1
[3] = Anti-inflammatory activity in […] cells assessed as inhibition of LPS-stimulated TNFalpha release at 10 uM preincubated for 30 mins followed by LPS stimulation and measured after 24 hrs by ELISA relative to control; assay type: functional; details: BV-2
Summary of the method: (§2)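 Confluent BV-2 cells in DMEM preincubated 30 min with compound, tested over 0.5–10 µM, then stimulated with LPS (1.0 µg/mL) for 24 h. Released TNF-α measured by ELISA following kit instructions. Triplicate wells; mean ± SD of three independent experiments.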

[4] = Cytotoxicity against […] cells assessed as decrease in cell viability up to 10 uM measured after 24 hrs by MTT assay; assay type: cell-based
Summary of the method: (§3)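 BV-2 cells grown 24 h, then treated with compound (0.5, 2.5, 10.0 µM) for 30 min, with or without LPS (1.0 µg/mL), for a further 24 h. MTT (5 mg/mL) added for 4 h, formazan dissolved in DMSO, A490 read. Viability given as percent of untreated cells. Triplicate wells; three independent experiments.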

[5] = Anti-inflammatory activity in […] cells assessed as inhibition of LPS-stimulated TNFalpha release at 2.5 uM preincubated for 30 mins followed by LPS stimulation and measured after 24 hrs by ELISA relative to control; assay type: functional; details: BV-2; summary of the method: as §2
[6] = Cytotoxicity against […] cells assessed as decrease in cell viability up to 10 uM preincubated for 30 mins followed by LPS stimulation and measured after 24 hrs by MTT assay; assay type: cell-based; summary of the method: as §3
[7] = target: T1, Amyloid-beta precursor protein (Homo sapiens, UniProt P05067); assay: Inhibition of human amyloid beta (1 to 42) self-induced aggregation at 25 uM after 24 hrs by Thioflavin T based fluorometric assay relative to control
T1 sequence (P05067 whole entry): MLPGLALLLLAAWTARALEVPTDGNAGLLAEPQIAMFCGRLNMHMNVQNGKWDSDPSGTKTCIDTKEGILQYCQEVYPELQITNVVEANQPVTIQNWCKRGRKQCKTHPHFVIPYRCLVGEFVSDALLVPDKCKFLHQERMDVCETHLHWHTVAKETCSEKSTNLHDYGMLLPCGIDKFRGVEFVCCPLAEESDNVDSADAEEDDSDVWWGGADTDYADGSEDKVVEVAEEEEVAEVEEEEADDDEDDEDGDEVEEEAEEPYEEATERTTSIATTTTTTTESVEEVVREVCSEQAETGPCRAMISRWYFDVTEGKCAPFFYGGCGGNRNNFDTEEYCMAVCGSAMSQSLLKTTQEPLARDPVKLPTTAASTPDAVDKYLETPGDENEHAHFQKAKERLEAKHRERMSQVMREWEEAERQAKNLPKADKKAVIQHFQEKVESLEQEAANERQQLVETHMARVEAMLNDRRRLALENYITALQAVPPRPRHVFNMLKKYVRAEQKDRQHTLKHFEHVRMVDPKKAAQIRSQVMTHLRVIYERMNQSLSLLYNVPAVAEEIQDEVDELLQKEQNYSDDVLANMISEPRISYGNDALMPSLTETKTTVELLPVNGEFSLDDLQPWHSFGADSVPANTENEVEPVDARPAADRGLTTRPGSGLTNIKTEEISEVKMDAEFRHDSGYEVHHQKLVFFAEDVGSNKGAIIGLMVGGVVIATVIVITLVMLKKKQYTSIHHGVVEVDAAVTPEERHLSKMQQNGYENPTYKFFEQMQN
Summary of the method: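 Aβ1-42 (25 µM final) incubated with compound (25 µM final) in 50 mM phosphate buffer, pH 7.4, for 24 h at 37 °C under a sealing film. ThT (5 µM) in 50 mM glycine-NaOH, pH 8.5, then added and fluorescence measured. Triplicate; mean ± SD of three independent experiments.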

[8] = target: Acetylcholinesterase (Electrophorus electricus, UniProt O42275); assay: Inhibition of electric eel AChE using acetylthiocholine iodide as substrate after 15 mins by Ellman's method
Chain of Acetylcholinesterase (Electrophorus electricus, UniProt O42275) (O42275 whole entry): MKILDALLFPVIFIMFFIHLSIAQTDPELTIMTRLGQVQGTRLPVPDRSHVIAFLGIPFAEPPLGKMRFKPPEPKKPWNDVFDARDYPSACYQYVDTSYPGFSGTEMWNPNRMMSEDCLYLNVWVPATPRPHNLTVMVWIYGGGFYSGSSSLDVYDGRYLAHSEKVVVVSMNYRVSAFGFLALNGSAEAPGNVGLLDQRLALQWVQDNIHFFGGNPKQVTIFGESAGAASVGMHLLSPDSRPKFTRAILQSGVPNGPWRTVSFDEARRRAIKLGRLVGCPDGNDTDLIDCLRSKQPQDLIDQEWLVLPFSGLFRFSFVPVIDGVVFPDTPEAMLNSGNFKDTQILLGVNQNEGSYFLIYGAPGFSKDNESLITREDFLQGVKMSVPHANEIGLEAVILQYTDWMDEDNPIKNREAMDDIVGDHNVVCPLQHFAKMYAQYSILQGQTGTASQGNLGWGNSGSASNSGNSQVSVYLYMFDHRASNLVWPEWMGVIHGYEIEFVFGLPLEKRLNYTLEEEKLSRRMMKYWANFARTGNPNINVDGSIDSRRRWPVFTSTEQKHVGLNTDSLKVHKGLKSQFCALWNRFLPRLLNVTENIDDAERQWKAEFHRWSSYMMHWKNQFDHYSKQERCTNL

[9] = Inhibition of Cu2+ induced human amyloid beta (1 to 42) aggregation at 25 uM after 24 hrs by Thioflavin T based fluorometric assay relative to control
Summary of the method: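 Aβ1-42 (25 µM) and Cu2+ (25 µM) in HEPES buffer (20 mM, pH 6.6, 150 mM NaCl), with or without compound (25 µM final), incubated 24 h at 37 °C. ThT (5 µM) in glycine-NaOH, pH 8.5, added and fluorescence read. Triplicate; three independent experiments.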

[10] = Antioxidant activity assessed as trolox equivalent of APPH-induced radical scavenging activity at 5 uM preincubated for 15 mins followed by AAPH addition measured every minute for 90 mins by ORAC fluorescein assay; assay type: functional
Summary of the method: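 ORAC-FL in 75 mM phosphate buffer, pH 7.4. Fluorescein (150 nM final) and sample (tested at 1–10 µM) incubated 15 min at 37 °C. AAPH (12 mM final) then added, and fluorescence (ex 485/em 535 nm) read every minute for 90 min. Trolox standard 1–8 µM; result expressed as µM Trolox equivalent per µM compound. Duplicate wells; three independent experiments.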

[11] = target: T2, Acetylcholinesterase (Rattus norvegicus, UniProt P37136); assay: Inhibition of rat cortex AChE using acetylthiocholine iodide as substrate after 15 mins by Ellman's method
T2 sequence (P37136 whole entry): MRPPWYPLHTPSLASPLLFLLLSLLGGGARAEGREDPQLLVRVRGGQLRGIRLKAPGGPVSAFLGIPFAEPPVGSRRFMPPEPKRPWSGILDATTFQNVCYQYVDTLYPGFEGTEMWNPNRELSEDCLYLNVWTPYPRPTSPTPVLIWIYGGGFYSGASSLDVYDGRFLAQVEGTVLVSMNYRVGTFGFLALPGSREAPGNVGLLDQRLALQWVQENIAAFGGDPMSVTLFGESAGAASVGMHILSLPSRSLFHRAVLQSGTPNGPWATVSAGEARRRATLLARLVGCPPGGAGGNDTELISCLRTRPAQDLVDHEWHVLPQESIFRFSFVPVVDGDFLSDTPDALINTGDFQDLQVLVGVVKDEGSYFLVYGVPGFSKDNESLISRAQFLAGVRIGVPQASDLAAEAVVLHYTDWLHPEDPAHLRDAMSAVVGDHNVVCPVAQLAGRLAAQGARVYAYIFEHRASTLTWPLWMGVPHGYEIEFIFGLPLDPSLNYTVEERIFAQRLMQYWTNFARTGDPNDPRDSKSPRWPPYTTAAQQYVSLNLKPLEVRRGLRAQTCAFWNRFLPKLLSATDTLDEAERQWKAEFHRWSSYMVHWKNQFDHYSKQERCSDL

[12] = target: Butyrylcholinesterase (Rattus norvegicus, UniProt Q9JKC1); assay: Inhibition of rat serum BuChE using butyrylthiocholine iodide as substrate after 15 mins by Ellman's method; assay type: ADME
Chain of Butyrylcholinesterase (Q9JKC1 whole entry): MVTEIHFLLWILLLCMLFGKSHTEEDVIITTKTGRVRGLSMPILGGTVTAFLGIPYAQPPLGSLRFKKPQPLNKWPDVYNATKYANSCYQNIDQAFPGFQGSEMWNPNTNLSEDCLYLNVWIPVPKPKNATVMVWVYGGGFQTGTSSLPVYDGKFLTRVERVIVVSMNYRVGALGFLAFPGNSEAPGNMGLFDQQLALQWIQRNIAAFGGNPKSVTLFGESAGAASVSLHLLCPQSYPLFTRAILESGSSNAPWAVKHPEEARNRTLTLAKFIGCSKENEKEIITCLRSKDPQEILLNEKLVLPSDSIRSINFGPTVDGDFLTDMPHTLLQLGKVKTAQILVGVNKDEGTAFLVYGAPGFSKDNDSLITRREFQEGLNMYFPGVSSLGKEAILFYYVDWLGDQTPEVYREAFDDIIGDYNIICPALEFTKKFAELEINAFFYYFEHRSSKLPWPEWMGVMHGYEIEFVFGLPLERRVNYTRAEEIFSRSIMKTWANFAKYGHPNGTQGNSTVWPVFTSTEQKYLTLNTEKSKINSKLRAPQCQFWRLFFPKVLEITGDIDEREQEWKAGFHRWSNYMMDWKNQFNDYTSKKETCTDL

[13] = Disaggregation of Cu2+ induced preformed fibrils of human amyloid beta (1 to 42) at 25 uM after 24 hrs by Thioflavin T based fluorometric assay relative to control
Summary of the method: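 Aβ1-42 (25 µM) with Cu2+ (25 µM) in HEPES buffer pre-aggregated 24 h at 37 °C. Compound (25 µM) then added for a further 24 h at 37 °C. Fibril content measured by ThT fluorescence (glycine-NaOH, pH 8.5). Triplicate; three independent experiments.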

[14] = target: T1, Amyloid-beta precursor protein; assay: Disaggregation of self-induced preformed fibrils of human amyloid beta (1 to 42) at 25 uM after 24 hrs by Thioflavin T based fluorometric assay relative to control
Summary of the method: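 Aβ1-42 diluted in HEPES buffer (20 mM, pH 6.6, 150 mM NaCl) and pre-aggregated 24 h at 37 °C. Compound (25 µM) then added for another 24 h at 37 °C on a sealed plate. Remaining fibrils read by ThT fluorescence in glycine-NaOH, pH 8.5. Triplicate; three independent experiments.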

[15] = target: T1, Amyloid-beta precursor protein; assay: Inhibition of human amyloid beta (1 to 42) self-induced aggregation after 24 hrs by Thioflavin T based fluorometric assay
Summary of the method: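 Self-induced Aβ1-42 aggregation (25 µM peptide) in phosphate buffer, pH 7.4, for 24 h at 37 °C with varying compound concentrations. Aggregation read by ThT fluorescence (5 µM ThT, glycine-NaOH pH 8.5).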

Structure (SMILES)	inhibition at 10 µM [1]	inhibition at 2.5 µM [2]	inhibition at 10 µM [3]	Activity [4]	inhibition at 2.5 µM [5]	Activity [6]	inhibition [7]	IC50 [8]	inhibition [9]	Activity [10]	IC50 [11]	IC50 [12]	Activity [13]	Activity [14]	IC50 [15]
CC(C(=O)O)c1ccc(-c2ccccc2)c(F)c1 (configuration not stated) [FLURBIPROFEN]	23%	11.8%	30.3%	Non-Toxic	9.6%	Non-Toxic									
CCN(CCCCNC(=O)c1cc(O)c(C(=O)NCCCCN(CC)Cc2ccccc2N(C)C)cc1O)Cc1ccccc1N(C)C							99.7%	10.8 µM	69.4%	1.16 equiv	4.17 µM	> 100 µM	83.3%	64.4%	3710 nM
CCOC(=O)c1cc(O)c(C(=O)OCC)cc1O							6.5%	> 100 µM	30.7%	0.96 equiv	> 100 µM	> 100 µM			
COc1ccccc1CN(C)CCCCCCNC(=O)c1cc(O)c(C(=O)NCCCCCCN(C)Cc2ccccc2OC)cc1O							99.7%	6.11 µM	85.3%	0.62 equiv	10.6 µM	40.5 µM	89.8%	76.3%	2310 nM
CN(CCCCCCNC(=O)c1cc(O)c(C(=O)NCCCCCCN(C)Cc2ccccc2)cc1O)Cc1ccccc1							99.8%	13.1 µM	89.1%	1.01 equiv	5.6 µM	41.9 µM	89.3%	80.9%	2370 nM
CCN(CCCCCCNC(=O)c1cc(O)c(C(=O)NCCCCCCN(CC)Cc2ccccc2)cc1O)Cc1ccccc1							91.4%	22.9 µM	74.3%	1.27 equiv	4.6 µM	47.2 µM	82.3%	83.5%	2800 nM
CCN(CCCCNC(=O)c1cc(O)c(C(=O)NCCCCN(CC)Cc2ccccc2)cc1O)Cc1ccccc1							88%	14 µM	84.1%	0.93 equiv	4.05 µM	> 100 µM	80%	81.1%	3860 nM
